The source of these data is ChEMBL document CHEMBL2040729, “Lead optimization of 17β-HSD1 inhibitors of the (hydroxyphenyl)naphthol sulfonamide type for the treatment of endometriosis” (J Med Chem, 2012).

The target of assay [1] is T1, 17-beta-hydroxysteroid dehydrogenase type 1 (Homo sapiens, UniProt P14061).
T1 sequence (P14061 whole entry): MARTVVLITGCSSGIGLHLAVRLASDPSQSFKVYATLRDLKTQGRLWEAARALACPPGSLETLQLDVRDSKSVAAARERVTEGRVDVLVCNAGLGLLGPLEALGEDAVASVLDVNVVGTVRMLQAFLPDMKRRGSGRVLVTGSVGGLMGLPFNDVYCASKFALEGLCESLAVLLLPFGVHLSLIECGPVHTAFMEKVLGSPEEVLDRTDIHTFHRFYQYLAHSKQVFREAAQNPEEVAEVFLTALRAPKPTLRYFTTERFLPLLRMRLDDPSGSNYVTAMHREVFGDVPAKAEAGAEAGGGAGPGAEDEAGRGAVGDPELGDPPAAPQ
As to the kind of experiment: Inhibition of human placenta cytosolic 17betaHSD1 using [3H]E1 as substrate after 10 mins by radioflow detection assay. The procedure, abridged: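 Cytosolic 17β-HSD1 from fresh human placenta, obtained by ammonium sulfate precipitation. Incubated at 37 °C in 50 mM phosphate buffer with 20% glycerol and EDTA, with NADH 500 μM and compound (DMSO 1% final). Started with unlabeled + [3H]-E1 (500 nM final), stopped after 10 min with HgCl2, ether-extracted. E1/E2 quantified by radioflow HPLC as % conversion. At least three independent experiments.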

The target in assay [2] is T2, 17-beta-hydroxysteroid dehydrogenase type 2 (Homo sapiens, UniProt P37059).
T2 sequence (P37059 whole entry): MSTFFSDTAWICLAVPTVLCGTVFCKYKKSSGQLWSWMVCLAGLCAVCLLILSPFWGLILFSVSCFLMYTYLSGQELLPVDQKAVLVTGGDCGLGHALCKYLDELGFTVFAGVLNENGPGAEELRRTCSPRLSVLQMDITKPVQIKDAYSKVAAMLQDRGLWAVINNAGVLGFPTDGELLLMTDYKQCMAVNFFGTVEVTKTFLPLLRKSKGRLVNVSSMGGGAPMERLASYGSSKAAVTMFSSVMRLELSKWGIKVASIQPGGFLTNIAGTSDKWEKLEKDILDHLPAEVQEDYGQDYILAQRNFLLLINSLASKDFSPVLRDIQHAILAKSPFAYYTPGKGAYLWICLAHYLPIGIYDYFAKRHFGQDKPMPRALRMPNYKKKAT
As to the kind of experiment: Inhibition of human placenta microsomal 17betaHSD2 using [3H]E2 as substrate after 20 mins by radioflow detection assay. The procedure, abridged: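 Microsomal (pellet) fraction of fresh human placenta incubated with NAD+ 1500 μM, compound, and unlabeled + [3H]-E2 (500 nM final) for 20 min at 37 °C. Stopped with 1 mM HgCl2, ether-extracted. Steroids separated by HPLC with radioflow detection, conversion computed. Mean of three determinations.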

The species entered for assay [3] is Callithrix jacchus. Description: Inhibition of mormoset placenta cytosolic 17betaHSD1 using [3H]E1 as substrate at 50 nM after 10 mins by radioflow detection assay.
The species named for assay [4] is Callithrix jacchus. As to the kind of experiment: Inhibition of mormoset placenta microsomal 17betaHSD2 using [3H]E2 as substrate at 50 nM after 20 mins by radioflow detection assay.
In assay [5] the target is T3, Estrogen receptor (Homo sapiens) (UniProt P03372).
T3 sequence (whole entry): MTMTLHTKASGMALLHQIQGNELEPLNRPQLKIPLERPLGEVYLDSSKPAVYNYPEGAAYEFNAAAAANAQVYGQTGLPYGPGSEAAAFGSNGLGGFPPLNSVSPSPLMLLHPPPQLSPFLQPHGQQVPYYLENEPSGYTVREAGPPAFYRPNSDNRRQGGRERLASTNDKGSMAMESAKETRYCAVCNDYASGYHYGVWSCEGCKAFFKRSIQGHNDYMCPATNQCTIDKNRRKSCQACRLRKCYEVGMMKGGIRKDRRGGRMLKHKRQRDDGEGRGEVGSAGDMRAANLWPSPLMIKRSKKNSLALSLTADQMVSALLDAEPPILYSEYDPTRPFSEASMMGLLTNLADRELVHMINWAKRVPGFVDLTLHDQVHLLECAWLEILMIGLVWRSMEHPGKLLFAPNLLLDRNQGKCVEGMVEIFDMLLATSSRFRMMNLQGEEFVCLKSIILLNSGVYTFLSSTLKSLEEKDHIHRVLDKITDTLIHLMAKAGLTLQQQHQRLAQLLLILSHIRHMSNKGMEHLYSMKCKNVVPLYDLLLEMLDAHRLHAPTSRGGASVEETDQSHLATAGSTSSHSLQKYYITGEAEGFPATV
Description: Relative binding affinity to human recombinant ERalpha receptor using [3H]E2 as substrate after 1 hr by liquid scintillation counting relative to E2. The procedure, abridged: (§1)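 Recombinant human ERα or ERβ (0.25 pmol) incubated 1 h at rt with [3H]-E2 (10 nM) and compound in DMSO (5% final). Nonspecific binding defined with diethylstilbestrol 10 μM. Bound complex captured on hydroxyapatite, washed, resuspended in ethanol, counted by liquid scintillation. Concentrations displacing 50% of bound label compared with E2, which is set at 100%.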

The target in assay [6] is Estrogen receptor beta (Homo sapiens) (UniProt Q92731). Description: Relative binding affinity to human recombinant ERbeta receptor using [3H]E2 as substrate after 1 hr by liquid scintillation counting relative to E2. The procedure, abridged:
as §1

Assay [7] concerns the target T1, 17-beta-hydroxysteroid dehydrogenase type 1. Description: Inhibition of 17betaHSD1 in human T47D cells using [3H]E1 as substrate incubated for 30 mins prior to substrate addition measured after 30 mins by radioflow detection assay. In kind it is cell-based. The essentials: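 T47D cells kept in RPMI 1640 with 10% FCS, glutamine, insulin-zinc, pyruvate, antibiotics. Seeded at 5 × 10^5 cells/well in DMEM with FCS, switched to serum-free DMEM after 24 h. Compound added in DMSO (1% final), 30 min preincubation at 37 °C, 5% CO2. Then unlabeled + [3H]-E1 (50 nM final) for 30 min. Steroids extracted into diethylether. Mean of three determinations.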

Structures are written as SMILES.

Estrogen receptor beta (Homo sapiens), sequence (Q92731 whole entry): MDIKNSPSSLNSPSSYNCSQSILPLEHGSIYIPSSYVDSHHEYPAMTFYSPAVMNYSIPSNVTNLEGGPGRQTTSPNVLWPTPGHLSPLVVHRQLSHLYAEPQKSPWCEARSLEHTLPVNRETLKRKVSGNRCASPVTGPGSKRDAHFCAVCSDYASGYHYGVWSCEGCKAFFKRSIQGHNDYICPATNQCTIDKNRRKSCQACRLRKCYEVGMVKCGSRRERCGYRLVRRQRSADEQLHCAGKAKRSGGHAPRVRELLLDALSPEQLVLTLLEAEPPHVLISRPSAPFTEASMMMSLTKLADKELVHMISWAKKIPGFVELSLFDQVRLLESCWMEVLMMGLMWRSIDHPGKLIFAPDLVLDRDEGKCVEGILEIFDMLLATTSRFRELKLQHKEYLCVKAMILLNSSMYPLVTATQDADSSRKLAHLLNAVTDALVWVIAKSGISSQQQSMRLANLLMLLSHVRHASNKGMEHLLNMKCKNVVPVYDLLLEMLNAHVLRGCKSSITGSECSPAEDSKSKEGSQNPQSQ

One may read the IC50 as the concentration needed to halve the response being measured. Broadly, the inhibition is the drop in the measured response relative to a control, in per cent. As to `Cc1ccccc1S(=O)(=O)Nc1cccc(-c2c(O)ccc3cc(-c4cccc(O)c4)ccc23)c1`, the 50% inhibitory concentration (IC50) in assay [1] came to 31 nM; in assay [2], 188 nM; in assay [7], 525 nM. Also, the inhibition was 20% in the assay listed under Callithrix jacchus [3] and under 10% in the assay filed under Callithrix jacchus [4]. Moreover, the RBA in assay [5] and in assay [6] was under 0.1% in each case.
As for `Cc1ccc(S(=O)(=O)Nc2cccc(-c3c(O)ccc4cc(-c5cccc(O)c5)ccc34)c2)cc1`, the figures for the IC50 in assay [1], in assay [2] and in assay [7] were 35 nM, 367 nM and 633 nM, respectively. Also, the inhibition in the assay listed under Callithrix jacchus [3] is under 10%; in the assay listed under Callithrix jacchus [4], 11%. Besides, the RBA in assay [5] and in assay [6] was under 0.1% each time.
In the case of `O=[N+]([O-])c1ccc(S(=O)(=O)Nc2cccc(-c3c(O)ccc4cc(-c5cccc(O)c5)ccc34)c2)c([N+](=O)[O-])c1`, the results for the IC50 in assay [1] and in assay [2] were 690 nM and 371 nM, respectively. The inhibition in the assay listed under Callithrix jacchus [3] came out at 16%; in the assay listed under Callithrix jacchus [4], 36%. Besides, the RBA in assay [5] and in assay [6] was under 0.1% in each case.
On to `O=S(=O)(c1ccccc1)n1ccc2ccc(-c3c(O)ccc4cc(-c5cccc(O)c5)ccc34)cc21`, for which the half-inhibitory concentration (IC50) in assay [1] worked out at 519 nM; in assay [2], 996 nM. Moreover, the inhibition in the assay filed under Callithrix jacchus [3] stood at 14%; in the assay filed under Callithrix jacchus [4], 12%.
As to `O=S(=O)(Nc1cccc(-c2c(O)ccc3cc(-c4cccc(O)c4)ccc23)c1)c1ccccc1F`, the IC50 was 29 nM in assay [1], 749 nM in assay [2] and 429 nM in assay [7]. The inhibition in the assay listed under Callithrix jacchus [3] is 19%; in the assay listed under Callithrix jacchus [4], under 10%. Further, the RBA in assay [5] and in assay [6] was under 0.1% throughout.
With `O=S(=O)(Nc1cccc(-c2c(O)ccc3cc(-c4cccc(O)c4)ccc23)c1)c1ccc(F)cc1`, the IC50 is 53 nM in assay [1], 834 nM in assay [2] and 637 nM in assay [7]. Further, the inhibition was 24% in the assay filed under Callithrix jacchus [3] and 20% in the assay listed under Callithrix jacchus [4]. Besides, the RBA in assay [5] and in assay [6] was under 0.1% in each case.
In the case of `CC(=O)Nc1ccc(S(=O)(=O)Nc2cccc(-c3c(O)ccc4cc(-c5cccc(O)c5)ccc34)c2)cc1`, the IC50 amounted to 12 nM in assay [1], 408 nM in assay [2] and 240 nM in assay [7]. Also, the results for the inhibition in the assay listed under Callithrix jacchus [3] and in the assay filed under Callithrix jacchus [4] were 31% and under 10%, respectively. Also, the RBA in assay [5] and in assay [6] was under 0.1% throughout.
For the compound `O=S(=O)(Nc1cccc(-c2c(O)ccc3cc(-c4cccc(O)c4)ccc23)c1)c1ccc(O)cc1`, the IC50 in assay [1] came to 19 nM; in assay [2], 352 nM; in assay [7] it was 1010 nM. Besides, the inhibition in the assay listed under Callithrix jacchus [3] is under 10%; in the assay listed under Callithrix jacchus [4], 30%. The RBA in assay [5] and in assay [6] was under 0.1% in each case.
On to `Cc1cccc(S(=O)(=O)Nc2cccc(-c3c(O)ccc4cc(-c5cccc(O)c5)ccc34)c2)c1`, for which the concentration for half-maximal inhibition (IC50) in assay [1] came out at 33 nM; in assay [2], 446 nM; in assay [7] it was 440 nM. Also, the figures for the inhibition in the assay filed under Callithrix jacchus [3] and in the assay filed under Callithrix jacchus [4] were under 10% and 11%, respectively. Besides, the RBA in assay [5] and in assay [6] was under 0.1% each time.
As to `N#Cc1ccc(S(=O)(=O)Nc2cccc(-c3c(O)ccc4cc(-c5cccc(O)c5)ccc34)c2)cc1`, the IC50 in assay [1] worked out at 25 nM; in assay [2], 825 nM; in assay [7] it was 555 nM. Further, the inhibition in the assay filed under Callithrix jacchus [3] turned out to be 25%; in the assay listed under Callithrix jacchus [4], 30%. Further, the RBA in assay [5] and in assay [6] was under 0.1% each time.
With `O=S(=O)(c1ccccc1)n1ccc2c(-c3c(O)ccc4cc(-c5cccc(O)c5)ccc34)cccc21`, the IC50 in assay [1] is 32 nM; in assay [2], 391 nM; in assay [7] it was 1100 nM. Also, the figures for the inhibition in the assay listed under Callithrix jacchus [3] and in the assay listed under Callithrix jacchus [4] were 79% and 43%, respectively. Further, the RBA in assay [5] and in assay [6] was under 0.1% throughout.
